According to ChEMBL document CHEMBL1150226, “Cytotoxic constituents from leaves of Aglaia elliptifolia” (2001):
Values after ≈ are worked out from the molar mass of the structure shown.

Tests used:
Assay type in all cases: functional
Conditions in all cases: read-out: ED50 (the source's name)
P388 = assay: Cytotoxicity against mouse P388 cells
Procedure, shortened: (§1)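 KB and P-388 cells supplied by an academic laboratory (University of Illinois at Chicago); the assay protocol itself is given only by reference to earlier work.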

HT-29 = assay: Cytotoxicity against human HT-29 cells
Procedure, shortened: (§2)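 Cell lines obtained from the American Type Culture Collection; the assay protocol itself is given only by reference to earlier work.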

KB = assay: Cytotoxicity against human KB cells; procedure, shortened: as §1
HL-60 = assay: Cytotoxicity against human HL60 cells; procedure, shortened: as §2
A549 = assay: Cytotoxicity against human A549 cells; procedure, shortened: as §2

Compound	EC50 (P388) [µg/mL]	EC50 (HT-29) [µg/mL]	EC50 (KB) [µg/mL]	EC50 (HL-60) [µg/mL]	EC50 (A549) [µg/mL]
C/C=C(\C)C(=O)NC(CCCO)NC(=O)/C=C/c1ccccc1 (stereo not given)	3.62 (≈ 11.4 µM)	> 50	> 50	32.1 (≈ 101 µM)	> 50
C/C=C(\C)C(=O)N[C@@H]1CCCN1C(=O)[C@@H]1[C@@H](c2ccccc2)[C@]2(c3ccc(OC)cc3)Oc3cc(OC)cc(OC)c3[C@@]1(O)[C@@H]2O [ELLIPTIFOLINE]	3.41 (≈ 5.42 µM)	> 50	> 50	> 50	18.9 (≈ 30.1 µM)
COc1ccc([C@@]23Oc4cc(OC)cc(OC)c4[C@]2(O)[C@H](O)[C@H](C(=O)O)[C@H]3c2ccccc2)cc1 [ROCAGLOIC ACID]	0.0012 (≈ 0.00251 µM)	0.00084 (≈ 0.00176 µM)	0.0023 (≈ 0.00481 µM)	0.00084 (≈ 0.00176 µM)	0.00074 (≈ 0.00155 µM)
